Inhibition data for 60 compounds are collected here from PubChem BioAssay AID624204 (Sanford-Burnham Center for Chemical Genomics, 2012).

Hit rate of the full screen: of about 360,000 compounds, about 770 (0.21%) were called active. Only a selection was taken, and actives are over-represented in it overall. Unmarked numbers belong to inactive results.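 Rule for the calls: active = inhibition at least 30% at 10 µM, raw YFP signal under a set limit, fluorescence ratio 0.5 to 1.5; inactive = the rest.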

The target of this test is Sentrin-specific protease 1 (Homo sapiens) (UniProt Q9P0U3). The experiment in a line: blockers of SENP1 SUMO protease activity – biochemical, FRET, uHTS, primary screen (AID 624204).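 Note: 0% = enzyme with DMSO and 100% = no enzyme wells.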 The settings on record: recombinant SENP1 catalytic domain, CyPet-SUMO1-YPet FRET cleavage; at 10 µM; hits give high values. Summed up: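 Assay system – human recombinant His6-tagged SENP1 catalytic domain enzyme · Input – SENP1 enzyme, 20 pM final · Buffer or medium – Tris pH 8 buffer plus EDTA, NaCl, BME, BSA, NP40, catalase · Schedule – 50 min reaction at room temperature · Technique – FRET read of cyan and yellow fluorescence · Control set – no-enzyme wells low, DMSO-plus-enzyme wells high control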
Chain of Sentrin-specific protease 1 (Homo sapiens) (Q9P0U3 419-644 limits assumed): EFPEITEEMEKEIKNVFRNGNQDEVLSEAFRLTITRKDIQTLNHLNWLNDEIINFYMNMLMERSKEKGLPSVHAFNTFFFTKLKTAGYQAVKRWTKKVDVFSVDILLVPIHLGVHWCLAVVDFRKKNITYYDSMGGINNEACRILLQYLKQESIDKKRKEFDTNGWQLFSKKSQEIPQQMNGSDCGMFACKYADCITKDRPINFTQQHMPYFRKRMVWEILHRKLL
Turning to `O=C1/C(=C\c2ccc(O)cc2)CCC1CNc1ccc(Cl)cc1` (stereo not given), the inhibition is -58.8%.

On to `Cc1ccccc1CN1C(=O)CSCC1(C)C(=O)Nc1c(C)cccc1C` (stereo not given), for which the inhibition is -2.15%.

Regarding `COc1ccc(CC2c3cc(OC)c(OC)cc3CC[N+]2(C)CCC(=O)OCCCCCOC(=O)CC[N+]2(C)CCc3cc(OC)c(OC)cc3C2Cc2ccc(OC)c(OC)c2)cc1OC` (stereo not given), the inhibition was -1.31%.

On to `Cc1ccc(CN2CCN(Cc3cccc(C)n3)CC2CCO)cc1` (stereo not given), for which the inhibition is -3.82%.

`CCOc1cc(/C=C2\C(=N)N3N=C(C)SC3=NC2=O)ccc1OCCOc1ccccc1`: the inhibition is -3.15%.

As for `O=C1C2C3C=CC(C4CC34)C2C(=O)N1/N=C/c1ccc(-c2ccccc2[N+](=O)[O-])o1` (stereo not given), the inhibition is -25.8%.

With `CCc1nc2ccc(C(=O)Nc3cc(-c4ccccc4)ccc3OC)cn2c1N(CC)CC(=O)N(C)C`, the inhibition was -1.8%.

For the compound `Fc1cccc(Cc2c(-c3ccc(Cl)cc3)nc3ccc(Cl)cn23)c1`, the inhibition is 9.99%.

Consider `NC(=O)C1(Nc2ccc([N+](=O)[O-])cc2)CCCC1`, for which the inhibition was -1.76%.

With `O=[N+]([O-])c1ccc(N=NNc2ccc([N+](=O)[O-])cc2)cc1`, the inhibition was 67.8% (active).

Regarding `CCC1([N+](=O)[O-])COC(c2ccc(C(C)C)cc2)OC1` (stereo not given), the inhibition was 2.7%.

`O=S1(=O)CCN(C2CCCCCCCCCCC2)CC1`: the inhibition was 1.39%.

`Cc1ncc(CO)c(/C=N/NC(=O)c2cccc(S(=O)(=O)N3CCCC3)c2)c1O`: the inhibition is -24.8%.

Consider `O=C(O)c1cc2ccccc2c(=O)s1`, for which the inhibition was 2.49%.

For `CCC1CCCCN1CCNC(=O)c1[nH]c(C)c(C(C)=O)c1C` (stereo not given), the inhibition is -5.33%.

For `CCCCCn1nnnc1C1c2ccccc2C(=O)N1Cc1ccco1` (stereo not given), the inhibition was 2.03%.

For the compound `Brc1cc(/C=N/n2cnnc2)oc1Br`, the inhibition is 2.85%.

For the compound `CCCNC(=O)c1cc(C2CCCCN2S(=O)(=O)c2ccc(C#N)cc2)on1` (stereo not given), the inhibition is 2.5%.

In the case of `CC(C)OC(=O)CC(=O)CC(O)c1cccc([N+](=O)[O-])c1` (stereo not given), the inhibition was 1.31%.

`COC(=O)CNC(=O)C(CCSC)NC(C)=O` (stereo not given): the inhibition was 2.78%.

In the case of `Cc1nn2c(c1-c1ccccc1)N=C(c1ccco1)CC2c1ccccc1` (stereo not given), the inhibition is 38.7% (active).

As to `CC1(C)CN(c2ccc(-c3ccnc4ncnn34)cc2)C1=O`, the inhibition was -1.93%.

Consider `CNC(=S)N/N=C/c1ccc(N2CCOCC2)s1`, for which the inhibition was -70.3%.

`COc1cccc(/C=N/NC(=O)c2[nH]nc3c2CCc2ccccc2-3)c1O`: the inhibition is 48.9% (active).

As for `CC(CC(=O)C1C(C)C=CCC1(C)C)NNC(N)=O` (stereo not given), the inhibition was 1.56%.

As to `O=C(CCN1C(=O)c2ccccc2C1=O)NNC(=O)c1ccc(Cl)cc1Cl`, the inhibition is 1.7%.

Take `CCOc1ncccc1C(=O)OCC(=O)Nc1cccc(S(=O)(=O)N2CCCCCC2)c1`: the inhibition was 2.06%.

Regarding `CCc1ccc(OC(C)C(=O)Nc2ccc(S(=O)(=O)Nc3cc(C)on3)cc2)cc1` (stereo not given), the inhibition is 2.02%.

As to `COc1ccc(C(=O)C[n+]2ccc(N)c(C)c2C)cc1`, the inhibition was 1.97%.

As to `CC(C)Oc1ccc(C(CC(=O)N2CCOCC2)C(C)C)cc1` (stereo not given), the inhibition was 1.52%.

Consider `O=C(COc1ccc(/C=N/NS(=O)(=O)c2ccccc2)cc1)NCCc1ccccc1`, for which the inhibition was 3.48%.

Take `CCN(CC)S(=O)(=O)c1ccc2c3c(cccc13)C(=O)S2`: the inhibition is -5.16%.

Take `Cc1cc(C)cc(C(=O)OCC(=O)NCCNC(=O)COC(=O)c2cc(C)cc(C)c2)c1`: the inhibition was 0.612%.

With `C[C@@H]1C[C@@H]2O[C@H]2/C=C\C=C\C(=O)Cc2c(Cl)c(O)cc(O)c2C(=O)O1`, the inhibition was -2.26%.

Turning to `O=C(CC1CCCCC1)Nc1c2c(nn1-c1ccc(F)cc1)CS(=O)(=O)C2`, the inhibition was -0.662%.

As to `CC(/C=C/C1(O)C(C)CC(=O)CC1(C)C)OC1OC(CO)C(O)C(O)C1O` (stereo not given), the inhibition is -6.63%.

Consider `Cc1ccc(S(=O)(=O)NC2CCCCCC2)cc1C(N)=O`, for which the inhibition was 1.4%.

On to `O=C(c1cccs1)N(Cc1cc2ccccc2[nH]c1=O)CC1CCCO1` (stereo not given), for which the inhibition was 0.621%.

In the case of `O=S(=O)(c1ccc(F)cc1)N1CCN(C(=S)NC2CCCC2)CC1`, the inhibition was 2.06%.

With `CN1CCN(/N=C/c2ccc(C#N)cc2)CC1`, the inhibition is 1.45%.

As for `CCOc1ccc(NS(=O)(=O)c2ccc(C(=O)NCC(c3ccccc3OC)N3CCCC3)cc2)cc1` (stereo not given), the inhibition was -1.55%.

For `O=C(NCCC1CCCCN1S(=O)(=O)c1cccs1)C(=O)Nc1ccc(F)cc1F` (stereo not given), the inhibition is 0.809%.

As for `CSc1ccc(CN2C(=O)NC3(CCCCCC3)C2=O)cc1`, the inhibition is 1.11%.

`O=C(Cc1ccc(Cl)cc1)NC(=S)Nc1ccccc1O`: the inhibition was 0.309%.

As to `COc1ccccc1-c1nnc(NC(=O)c2cccc(N3C(=O)CCC3=O)c2)o1`, the inhibition is 1.37%.

In the case of `Cc1ccc(Nc2ccccc2N)cc1`, the inhibition was 54.5% (active).

`Cc1ccc(Cn2nnc3c(=O)[nH]c(C4CCN(S(=O)(=O)/C=C/c5ccccc5)CC4)nc32)cc1`: the inhibition is -2.14%.

In the case of `Nn1c(Cc2cccc3ccccc23)nnc1SCC(=O)N1CC(=O)Nc2ccccc21`, the inhibition was 3.32%.

Take `O=C(NC(=O)c1ccccc1)Nc1ccccc1O`: the inhibition was 31.8% (active).

Take `O=C1C=C(c2cccc(Cl)c2O)C[C@@H](c2ccc(F)cc2)C1`: the inhibition is 54.2% (active).

For `CCCn1c(=O)c2ccccc2n2c(SCC(=O)/C(C#N)=C(\C)N)nnc12`, the inhibition was -2.1%.

In the case of `CCN(CC(=O)Nc1cc(Cl)ccc1C)C(=O)CSCc1ccc(C)cc1`, the inhibition was 1.09%.

As to `Fc1cccc(Cc2c(-c3cccc(Cl)c3)nc3ccc(Br)cn23)c1`, the inhibition was 45.8% (active).

On to `Cn1nnnc1SCC(=O)Nc1ccccc1C(=O)NC1CC1`, for which the inhibition was -4.1%.

Consider `Cc1cc(=O)cc(C)n1-c1ccc(Cl)c(Cl)c1`, for which the inhibition is 2.24%.

In the case of `COC(=O)c1c(NC(=O)CN2C(=O)NC(CCc3ccccc3)C2=O)sc2c1CCCCC2` (stereo not given), the inhibition was -3.88%.

In the case of `Cc1cc2c(cc1C)NC1(C[C@H]3CCC(=O)N4CC[C@@H](C1)[C@@H]34)C(=NC(C)(C)CC(C)(C)C)N2` (stereo not given in full), the inhibition is 2.4%.

Take `CC(=O)N1CCOc2ccc(S(=O)(=O)N3CCN(c4cccc(C(F)(F)F)c4)CC3)cc21`: the inhibition is 2.33%.

For `Cn1c(-c2sc3cc(C(F)(F)F)cnc3c2-c2ccccc2)n[nH]c1=S`, the inhibition was 31.9% (active).

Turning to `Cc1ccc(S(=O)(=O)n2cccc2CO)cc1`, the inhibition was -0.0494%.

The inhibition is the drop in the measured response relative to a control, in per cent.
